Measured values published in ChEMBL document CHEMBL1687916, “Non-nucleoside inhibitors of human adenosine kinase: synthesis, molecular modeling, and biological studies” (J Med Chem, 2011).

Tests used:
Adenosine kinase = Adenosine kinase (Homo sapiens, UniProt P55263); experiment: Inhibition of human adenosine kinase
[1] = molecular target: T1, Adenosine deaminase (Bos taurus) (UniProt P56658); experiment: Inhibition of bovine ADA at 100 uM by spectrophotometric analysis
T1 sequence (whole entry): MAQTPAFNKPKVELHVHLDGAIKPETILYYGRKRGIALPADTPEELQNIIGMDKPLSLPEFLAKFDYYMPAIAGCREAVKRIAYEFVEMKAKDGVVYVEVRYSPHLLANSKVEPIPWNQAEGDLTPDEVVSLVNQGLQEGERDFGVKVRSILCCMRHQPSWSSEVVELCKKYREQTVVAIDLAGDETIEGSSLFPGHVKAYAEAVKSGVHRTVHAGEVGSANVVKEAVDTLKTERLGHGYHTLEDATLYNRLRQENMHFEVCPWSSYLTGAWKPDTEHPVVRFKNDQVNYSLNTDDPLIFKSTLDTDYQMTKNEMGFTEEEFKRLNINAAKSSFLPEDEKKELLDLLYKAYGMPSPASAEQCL
Summary of the method: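 Adenosine deaminase assayed at 30 C with 50 μM Ado, 50 mM potassium phosphate pH 7.2 and 0.3 nM enzyme. Deamination was followed as A262 change over 2 min. Compound tested at 100 μM, with DMSO at most 4% final and a substrate-free blank. Percent inhibition from two determinations in triplicate.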

NIH3T3 = experiment: Cytotoxicity against mouse 3T3 cells by phenyltetrazolium bromide assay; format: functional, cell-based
Summary of the method: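 Murine 3T3 fibroblasts; proliferation measured by MTT assay, with IC50 reported. Each value is the mean of three determinations; Student's t test, p < 0.05.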

Chain of Adenosine kinase (P55263 whole entry): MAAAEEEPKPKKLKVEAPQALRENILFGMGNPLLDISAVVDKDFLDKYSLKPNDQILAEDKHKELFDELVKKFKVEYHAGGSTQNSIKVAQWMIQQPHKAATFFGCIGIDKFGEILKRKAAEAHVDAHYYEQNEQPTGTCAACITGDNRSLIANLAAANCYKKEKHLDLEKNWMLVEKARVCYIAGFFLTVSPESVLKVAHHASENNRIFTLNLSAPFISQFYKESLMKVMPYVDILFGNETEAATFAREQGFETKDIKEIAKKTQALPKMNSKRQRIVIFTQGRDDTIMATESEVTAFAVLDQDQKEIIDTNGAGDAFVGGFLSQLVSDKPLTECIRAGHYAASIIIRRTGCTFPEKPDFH

SMILES | IC50 (Adenosine kinase; read-out: IC50) [µM] | also measured
CCC1(c2ccc(CSc3ccc(C#C[Si](C)(C)C)cc3)cc2)Sc2ccccc2-n2cccc2C1=O (racemic) | 2 | –
CCC1(c2ccc(CSc3cccc(OC)c3)cc2)Oc2ccccc2-n2cccc2C1=O (racemic) | 12.5 | –
CCC1(c2ccc(CSc3ncc[nH]3)cc2)Oc2ccccc2-n2cccc2C1=O (racemic) | 3.5 | –
CCC1(c2ccc(CSc3cc(OC)ccc3OC)cc2)Oc2ccccc2-n2cccc2C1=O (racemic) | 35 | –
CCC1(c2ccc(CSc3ccc(I)cc3Cl)cc2)Oc2ccccc2-n2cccc2C1=O (racemic) | 2 | –
CCC1(c2ccc(CSc3ccc(F)c(Cl)c3)cc2)Oc2ccccc2-n2cccc2C1=O (racemic) | 11 | –
CCC1(c2ccc(CSc3ccccc3F)cc2)Oc2ccccc2-n2cccc2C1=O (racemic) | 4.5 | –
CCC1(c2ccc(CSc3cnccn3)cc2)Oc2ccccc2-n2cccc2C1=O (racemic) | 7 | –
O=C1c2cccn2-c2ccccc2OC1c1ccc(CSc2cccc(C(F)(F)F)c2)cc1 (racemic) | 9 | –
CCC1(c2ccc(CSc3ccc(OC(F)(F)F)cc3)cc2)Oc2ccccc2-n2cccc2C1=O (racemic) | 6.7 | –
CCC1(c2ccc(COc3cccc(CCO)c3)cc2)Oc2ccccc2-n2cccc2C1=O (racemic) | 8 | –
CCC1(c2ccc(CSc3ccc(I)cc3)cc2)Oc2ccccc2-n2cccc2C1=O (racemic) | 2.5 | IC50 (NIH3T3): 43.5 µM
O=C1c2cccn2-c2ccccc2OC1c1ccc(CSc2ccccc2)cc1 (racemic) | 4 | –
CCC1(c2ccc(CSc3ccccc3Cl)cc2)Sc2ccccc2-n2cccc2C1=O (racemic) | 5 | –
CCC1(c2ccc(CSc3ccccn3)cc2)Oc2ccccc2-n2cccc2C1=O (racemic) | 4.5 | –
CC(=O)OC1=C(c2ccccc2)Sc2ccccc2-n2cccc21 | – | IC50 (Adenosine kinase): Not Active
CCC1(c2ccc(CSc3c(Cl)cccc3Cl)cc2)Oc2ccccc2-n2cccc2C1=O (racemic) | 20 | –
CCC1(c2ccc(CSc3ccc(Br)cc3)cc2)Oc2ccccc2-n2cccc2C1=O (racemic) | 2 | IC50 (NIH3T3): 47.6 µM
CCC1(c2ccc(CSc3ncccn3)cc2)Oc2ccccc2-n2cccc2C1=O (racemic) | 7 | –
CCC1(c2ccccc2)Oc2ccccc2-n2cccc2C1=O (racemic) | 85 | –
CCC1(c2ccc(CSc3c(F)c(F)cc(F)c3F)cc2)Oc2ccccc2-n2cccc2C1=O (racemic) | 8 | –
CCC1(c2ccc(CSc3ccc([N+](=O)[O-])cc3)cc2)Oc2ccccc2-n2cccc2C1=O (racemic) | 6.2 | –
CC(=O)OC1=C(c2ccccc2)Oc2ccccc2-n2cccc21 | – | IC50 (Adenosine kinase): Not Active
CCC1(c2ccc(CSc3c(C)cccc3Cl)cc2)Oc2ccccc2-n2cccc2C1=O (racemic) | 3 | –
CCC1(c2ccc(CSc3cccc(Cl)c3Cl)cc2)Oc2ccccc2-n2cccc2C1=O (racemic) | 3 | –
CCC1(c2ccc(COc3ccc(I)cc3Cl)cc2)Oc2ccccc2-n2cccc2C1=O (racemic) | 1.2 | –
CCC1(c2ccc(CSc3cccc(Cl)c3)cc2)Oc2ccccc2-n2cccc2C1=O (racemic) | 3.5 | –
O=C1c2cccn2-c2ccccc2OC1c1ccccc1 (racemic) | 100 | –

Now from value to compound, other results behind:

IC50 (Adenosine kinase; read-out: IC50) [µM] | SMILES | also measured
4 | CCC1(c2ccc(CSc3cccc(F)c3)cc2)Oc2ccccc2-n2cccc2C1=O (racemic) | –
15 | C#Cc1ccc(SCc2ccc(C3(CC)Oc4ccccc4-n4cccc4C3=O)cc2)cc1 (racemic) | inhibition [1]: 16%
14 | CCC1(c2ccc(CSc3cc(Cl)ccc3Cl)cc2)Oc2ccccc2-n2cccc2C1=O (racemic) | –
7.5 | CCC1(c2ccc(CSc3c(Cl)cccc3Cl)cc2)Oc2ccccc2-n2cccc2C1=O (single isomer, unassigned; (+)) | –
150 | CCC1(c2cccc(C)c2)Oc2ccccc2-n2cccc2C1=O (racemic) | –
> 1000 | CN(C)c1ccc2n1-c1ccccc1SC(c1ccccc1)C2=O (racemic) | –
2.5 | CCC1(c2ccc(CSc3cccc(C(F)(F)F)c3)cc2)Oc2ccccc2-n2cccc2C1=O (racemic) | inhibition [1]: 2.7%; IC50 (NIH3T3): 44.6 µM
80 | CCC1(c2ccc(C)cc2)Oc2ccccc2-n2cccc2C1=O (racemic) | –
22.5 | CCC1(c2ccc(CSc3ccc(Cl)cc3Cl)cc2)Oc2ccccc2-n2cccc2C1=O (racemic) | –
4.4 | O=C1c2cccn2-c2ccccc2OC1c1ccc(CSc2ccccc2Cl)cc1 (racemic) | –
40 | CCC1(c2ccc(CSc3c(Cl)cccc3Cl)cc2)Oc2ccccc2-n2cccc2C1=O (single isomer, unassigned; (-)) | –
3.2 | CCC1(c2ccc(CSc3cccc(OC(F)(F)F)c3)cc2)Oc2ccccc2-n2cccc2C1=O (racemic) | –
14 | CCC1(c2ccc(CSc3ccc(OC)cc3)cc2)Oc2ccccc2-n2cccc2C1=O (racemic) | –
130 | O=C1c2cccn2-c2ccccc2SC1c1ccccc1 (racemic) | –
10 | CCC1(c2ccc(CSc3ccc(C#C[Si](C)(C)C)cc3)cc2)Oc2ccccc2-n2cccc2C1=O (racemic) | –
21.4 | CCC1(c2ccc(CSc3cccc(C)c3)cc2)Oc2ccccc2-n2cccc2C1=O (racemic) | –
2.5 | CCC1(c2ccc(CSc3ccc(F)cc3Cl)cc2)Oc2ccccc2-n2cccc2C1=O (racemic) | –
1 | CCC1(c2ccc(CSc3ccc(F)cc3)cc2)Oc2ccccc2-n2cccc2C1=O (racemic) | inhibition [1]: 13%
200 | CCN(CC)CCc1cccc(OCc2ccc(C3(CC)Oc4ccccc4-n4cccc4C3=O)cc2)c1 (racemic) | –
10 | CCC1(c2ccc(CSc3ccc(F)cc3F)cc2)Oc2ccccc2-n2cccc2C1=O (racemic) | –
10 | CCC1(c2ccc(CSc3ccc(Cl)c(Cl)c3)cc2)Oc2ccccc2-n2cccc2C1=O (racemic) | –
150 | CCC1(c2ccc(COc3cccc(CCN4CCCC4)c3)cc2)Oc2ccccc2-n2cccc2C1=O (racemic) | –
1 | CCC1(c2ccc(CSc3ccccc3Cl)cc2)Oc2ccccc2-n2cccc2C1=O (racemic) | inhibition [1]: 6.5%; IC50 (NIH3T3): 97.8 µM
2.2 | CCC1(c2ccc(CSc3ccc(I)cc3)cc2)Sc2ccccc2-n2cccc2C1=O (racemic) | –
